Experimental data from ChEMBL document CHEMBL1128220, “Syntheses and antimalarial activities of N-substituted 11-azaartemisinins” (J Med Chem, 1995).

What was measured:
Plasmodium falciparum = assay: In vitro antimalarial activity for chloroquine-resistant Plasmodium falciparum FCR3 relative to artemisinin; format: functional
Mus musculus [1] = assay: Number of mice alive 60 days after infection at the dose of 128 mg/kg/day among the 5 mice tested; format: functional
Summary of the method: (§1)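 Mice infected with Plasmodium berghei were dosed in mg/kg/day, from 0 for untreated controls up to 256. Deaths were logged by the day postinfection on which they occurred. Surviving mice were counted 60 days after infection. Treated groups held 5 or 7 mice.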

Mus musculus [2] = assay: Number of mice alive 60 days after infection at the dose of 32 mg/kg/day among the 5 mice tested; format: functional; summary of the method: as §1
Mus musculus [3] = assay: Number of mice alive 60 days after infection at the dose of 8 mg/kg/day among the 5 mice tested; format: functional; summary of the method: as §1
Mus musculus [4] = assay: In vivo study of Plasmodium berghei in mice (Mus musculus) was determined by number of dead mice (Mus musculus) after 20 days post infection at the dose of 8 mg/kg/day; format: ADME, organism-based; details: 480 h; summary of the method: as §1
Mus musculus [5] = assay: In vivo study of compound in mice was determined by no. of dead mice after 15 days post infection at the dose of 8 mg/kg/day; format: ADME, organism-based; details: 360 h; summary of the method: as §1
Mus musculus [6] = assay: In vivo study of compound in mice was determined by no. of dead mice after 16 days post infection at the dose of 8 mg/kg/day; format: ADME, organism-based; details: 384 h; summary of the method: as §1
Mus musculus [7] = assay: In vivo study of compound in mice was determined by no. of dead mice after 19 days post infection at the dose of 8 mg/kg/day; format: ADME, organism-based; details: 456 h; summary of the method: as §1
Mus musculus [8] = assay: In vivo study of compound in mice was determined by no. of dead mice after 26 days post infection at the dose of 8 mg/kg/day; format: ADME, organism-based; details: 624 h; summary of the method: as §1
Mus musculus [9] = assay: Number of mice alive 60 days after infection at the dose of 16 mg/kg/day among the 7 mice tested; format: functional; summary of the method: as §1
Mus musculus [10] = assay: Number of mice alive 60 days after infection at the dose of 256 mg/kg/day among the 7 mice tested; format: functional; summary of the method: as §1
Mus musculus [11] = assay: Number of mice alive 60 days after infection at the dose of 4 mg/kg/day among the 7 mice tested; format: functional; summary of the method: as §1
Mus musculus [12] = assay: Number of mice alive 60 days after infection at the dose of 64 mg/kg/day among the 7 mice tested; format: functional; summary of the method: as §1
Mus musculus [13] = assay: In vivo study of compound in mice was determined by no. of dead mice after 11 days post infection at the dose of 4 mg/kg/day; format: ADME, organism-based; details: 264 h; summary of the method: as §1
Mus musculus [14] = assay: In vivo study of compound in mice was determined by no. of dead mice after 12 days post infection at the dose of 4 mg/kg/day; format: ADME, organism-based; details: 288 h; summary of the method: as §1
Mus musculus [15] = assay: In vivo study of compound in mice was determined by no. of dead mice after 16 days post infection at the dose of 4 mg/kg/day; format: ADME, organism-based; details: 384 h; summary of the method: as §1
Mus musculus [16] = assay: In vivo study of compound in mice was determined by no. of dead mice after 18 days post infection at the dose of 16 mg/kg/day; format: ADME, organism-based; details: 432 h; summary of the method: as §1
Mus musculus [17] = assay: In vivo study of compound in mice was determined by no. of dead mice after 18 days post infection at the dose of 4 mg/kg/day; format: ADME, organism-based; details: 432 h; summary of the method: as §1
Mus musculus [18] = assay: In vivo study of compound in mice was determined by no. of dead mice after 8 days post infection at the dose of 4 mg/kg/day; format: ADME, organism-based; details: 192 h; summary of the method: as §1
Mus musculus [19] = assay: In vivo study of compound in mice was determined by no. of dead mice after 9 days post infection at the dose of 4 mg/kg/day; format: ADME, organism-based; details: 216 h; summary of the method: as §1
Mus musculus [20] = assay: In vivo study of control in mice was determined by no. of dead mice after 7 days post infection at the dose of 0 mg/kg/day; format: ADME, organism-based; details: 168 h; summary of the method: as §1
Mus musculus [21] = assay: In vivo study of control in mice was determined by no. of dead mice after 8 days post infection at the dose of 0 mg/kg/day; format: ADME, organism-based; details: 192 h; summary of the method: as §1
Mus musculus [22] = assay: In vivo study of control in mice was determined by no. of dead mice after 9 days post infection at the dose of 0 mg/kg/day; format: ADME, organism-based; details: 216 h; summary of the method: as §1
Mus musculus [23] = assay: Number of mice alive 60 days after infection at the dose of 0 mg/kg/day among the 7 mice tested; format: functional; summary of the method: as §1
Mus musculus [24] = assay: Number of mice alive 60 days after infection at the dose of 128 mg/kg/day among the 7 mice tested; format: functional; summary of the method: as §1
Mus musculus [25] = assay: Number of mice alive 60 days after infection at the dose of 32 mg/kg/day among the 7 mice tested; format: functional; summary of the method: as §1
Mus musculus [26] = assay: Number of mice alive 60 days after infection at the dose of 8 mg/kg/day among the 7 mice tested; format: functional; summary of the method: as §1
Mus musculus [27] = assay: In vivo study of Plasmodium berghei in mice (Mus musculus) was determined by number of dead mice (Mus musculus) after 27 days post infection at the dose of 32 mg/kg/day; format: ADME, organism-based; details: 648 h; summary of the method: as §1
Mus musculus [28] = assay: In vivo study of control in mice was determined by no. of dead mice after 10 days post infection at the dose of 0 mg/kg/day; format: ADME, organism-based; details: 240 h; summary of the method: as §1
Mus musculus [29] = assay: In vivo study of Plasmodium berghei in mice (Mus musculus) was determined by number of dead mice (Mus musculus) after 12 days post infection at the dose of 32 mg/kg/day; format: ADME, organism-based; details: 288 h; summary of the method: as §1
Mus musculus [30] = assay: In vivo study of Plasmodium berghei in mice (Mus musculus) was determined by number of dead mice (Mus musculus) after 13 days post infection at the dose of 8 mg/kg/day; format: ADME, organism-based; details: 312 h; summary of the method: as §1
Mus musculus [31] = assay: In vivo study of Plasmodium berghei in mice (Mus musculus) was determined by number of dead mice (Mus musculus) after 14 days post infection at the dose of 8 mg/kg/day; format: ADME, organism-based; details: 336 h; summary of the method: as §1
Mus musculus [32] = assay: In vivo study of Plasmodium berghei in mice (Mus musculus) was determined by number of dead mice (Mus musculus) after 16 days post infection at the dose of 8 mg/kg/day; format: ADME, organism-based; details: 384 h; summary of the method: as §1
Mus musculus [33] = assay: In vivo study of Plasmodium berghei in mice (Mus musculus) was determined by number of dead mice (Mus musculus) after 17 days post infection at the dose of 128 mg/kg/day; format: ADME, organism-based; details: 408 h; summary of the method: as §1
Mus musculus [34] = assay: In vivo study of Plasmodium berghei in mice (Mus musculus) was determined by number of dead mice (Mus musculus) after 18 days post infection at the dose of 32 mg/kg/day; format: ADME, organism-based; details: 432 h; summary of the method: as §1
Mus musculus [35] = assay: In vivo study of Plasmodium berghei in mice (Mus musculus) was determined by number of dead mice (Mus musculus) after 19 days post infection at the dose of 32 mg/kg/day; format: ADME, organism-based; details: 456 h; summary of the method: as §1
Mus musculus [36] = assay: In vivo study of Plasmodium berghei in mice (Mus musculus) was determined by number of dead mice (Mus musculus) after 20 days post infection at the dose of 32 mg/kg/day; format: ADME, organism-based; details: 480 h; summary of the method: as §1

C[C@@H]1CCC2[C@@H](C)C(=O)N[C@@H]3O[C@@]4(C)CC[C@@H]1[C@@]23OO4 (some centres not stated)
Relative activity (Plasmodium falciparum): 1

C=CCN1C(=O)[C@H](C)C2CC[C@@H](C)[C@@H]3CC[C@@]4(C)OO[C@@]23[C@H]1O4 (some centres not stated)
Relative activity (Plasmodium falciparum): 0.8

CO[C@@]1(C)CC[C@@H]2C3C(CC[C@H]2C)[C@@H](C)C(=O)N[C@@H]3O1 (some centres not stated)
Relative activity (Plasmodium falciparum): 0.01

C[C@@H]1CCC2[C@@H](C)C(=O)N(CC=O)[C@@H]3O[C@@]4(C)CC[C@@H]1[C@@]23OO4 (some centres not stated)
No. of mice alive (Mus musculus [1]): 5 | No. of mice alive (Mus musculus [2]): 5 | No. of mice alive (Mus musculus [3]): 0 | No. of dead mice (Mus musculus [4]): 1 | No. of dead mice (Mus musculus [5]): 1 | No. of dead mice (Mus musculus [6]): 1 | No. of dead mice (Mus musculus [7]): 1 | No. of dead mice (Mus musculus [8]): 1 | Relative activity (Plasmodium falciparum): 26

CO[C@@]1(C)CC[C@@H]2C3C(CC[C@H]2C)[C@@H](C)C(=O)N(Cc2ccccn2)[C@@H]3O1 (some centres not stated)
Relative activity (Plasmodium falciparum): 0.008

C[C@@H]1CCC2[C@@H](C)C(=O)N(Cc3cccs3)[C@@H]3O[C@@]4(C)CC[C@@H]1[C@@]23OO4 (some centres not stated)
Relative activity (Plasmodium falciparum): 1.1

C[C@@H]1CCC2[C@@H](C)C(=O)N(Cc3ccccn3)[C@@H]3O[C@@]4(C)CC[C@@H]1[C@@]23OO4 (some centres not stated)
Relative activity (Plasmodium falciparum): 22

C[C@@H]1CCC2[C@@H](C)C(=O)N(C)[C@@H]3O[C@@]4(C)CC[C@@H]1[C@@]23OO4 (some centres not stated)
Relative activity (Plasmodium falciparum): 2.6

CO[C@@]1(C)CC[C@@H]2C3C(CC[C@H]2C)[C@@H](C)C(=O)N(CC(C)(C)C)[C@@H]3O1 (some centres not stated)
Relative activity (Plasmodium falciparum): 0.001

C[C@@H]1CCC2[C@@H](C)C(=O)N(CC(C)(C)C)[C@@H]3O[C@@]4(C)CC[C@@H]1[C@@]23OO4 (some centres not stated)
Relative activity (Plasmodium falciparum): 9

CCOC1O[C@@H]2O[C@@]3(C)CC[C@H]4[C@H](C)CCC([C@H]1C)[C@@]24OO3 (some centres not stated)
No. of mice alive (Mus musculus [9]): 6 | No. of mice alive (Mus musculus [10]): 7 | No. of mice alive (Mus musculus [11]): 0 | No. of mice alive (Mus musculus [12]): 7 | No. of dead mice (Mus musculus [13]): 1 | No. of dead mice (Mus musculus [14]): 1 | No. of dead mice (Mus musculus [15]): 1 | No. of dead mice (Mus musculus [16]): 1 | No. of dead mice (Mus musculus [17]): 2 | No. of dead mice (Mus musculus [18]): 1 | No. of dead mice (Mus musculus [19]): 1

C[C@@H]1CC[C@H]2[C@@H](C)C(=O)O[C@@H]3O[C@@]4(C)CC[C@@H]1[C@]32OO4 [ARTEMISININ]
No. of dead mice (Mus musculus [20]): 3 | No. of dead mice (Mus musculus [21]): 2 | No. of dead mice (Mus musculus [22]): 1 | No. of mice alive (Mus musculus [23]): 0 | No. of mice alive (Mus musculus [24]): 6 | No. of mice alive (Mus musculus [25]): 2 | No. of mice alive (Mus musculus [26]): 0 | No. of dead mice (Mus musculus [27]): 1 | No. of dead mice (Mus musculus [28]): 1 | No. of dead mice (Mus musculus [29]): 1 | No. of dead mice (Mus musculus [30]): 1 | No. of dead mice (Mus musculus [31]): 2 | No. of dead mice (Mus musculus [32]): 2 | No. of dead mice (Mus musculus [33]): 1 | No. of dead mice (Mus musculus [34]): 1 | No. of dead mice (Mus musculus [35]): 1 | No. of dead mice (Mus musculus [36]): 1

C[C@@H]1CCC2[C@@H](C)C(=O)N(Cc3ccco3)[C@@H]3O[C@@]4(C)CC[C@@H]1[C@@]23OO4 (some centres not stated)
Relative activity (Plasmodium falciparum): 1
